Activity calls are given as the source filed them. The rule behind the calls is not given here.
Experiments:
[1] = Cytotoxicity against HEK293T cells assessed as cell viability at 2 to 32 uM after 24 hrs by MTT assay relative to control; type: cell-based, HEK-293T; conditions: human, read-out: Activity
Procedure, shortened: (§1)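 MTT viability assay. RAW264.7 or HEK293T cells at (1.0−2.0) × 10^5 per well were exposed to a peptide concentration series for 24 h at 37 °C in 5% CO2. MTT was then added at 0.5 mg/mL final for 4 h; formazan was dissolved in DMSO and read at 570 nm. Results average three independent trials.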

RAW264.7 [2] = experiment: Cytotoxicity against mouse RAW264.7 cells assessed as decrease in cell viability at 64 uM after 24 hrs by MTT assay relative to control; type: cell-based; conditions: raw264.7, 24 h; procedure, shortened: as §1
[3] = Cytotoxicity against mouse RAW264.7 cells assessed as cell viability at 2 to 32 uM after 24 hrs by MTT assay relative to control; type: cell-based; conditions: read-out: Activity; procedure, shortened: as §1
Candida albicans [4] = experiment: Antifungal activity against Candida albicans cgmcc 2.2086 in presence of 25% human heat-inactivated serum by broth dilution method; type: functional
Candida albicans [5] = experiment: Induction of membrane damage in Candida albicans cgmcc 2.2086 assessed as membrane deformation at MFC after 1 hr by atomic force microscopy; type: functional, organism-based
Procedure, shortened: (§2)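 E. coli ATCC 25922 was treated at 1× MBC and C. albicans cgmcc 2.2086 at 1× MFC, each for 1 h. Untreated control cells were processed in parallel without peptide. Surface morphology was imaged by AFM and SEM, and ultrastructure by TEM.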

Candida albicans [6] = experiment: Induction of cell wall permeabilization in Candida albicans cgmcc 2.2086 assessed as increase in NPN uptake at 2 uM by fluorescence spectrophotometric method relative to control; type: functional
Procedure, shortened: (§3)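 Log-phase E. coli ATCC 25922 or C. albicans cgmcc 2.2086 at OD600 0.2 in 5 mM HEPES pH 7.4 with 5 mM glucose was preloaded 30 min with 10 μM NPN, then peptide was added. Fluorescence (ex 350, em 420 nm) was followed until it plateaued and converted to % uptake against a 100% reference. Run in triplicate.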

Escherichia coli [7] = experiment: Induction of cell wall permeabilization in Escherichia coli ATCC 25922 assessed as increase in NPN uptake by fluorescence spectrophotometric method; type: functional, organism-based
Procedure, shortened: (§4)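 Log-phase cells at OD600 0.2 in 5 mM HEPES (pH 7.4, 5 mM glucose) were preloaded with 10 μM NPN for 30 min, then peptide was added. Fluorescence (ex 350/em 420 nm) was followed until it plateaued and converted to % NPN uptake against initial and maximal fluorescence. Triplicate.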

RAW264.7 [8] = experiment: Induction of endotoxin-neutralization in mouse RAW264.7 cells assessed as inhibition of LPS-induced nitric oxide production after 18 hrs by Griess assay; type: functional, cell-based
Procedure, shortened: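 RAW 264.7 cells were stimulated with 50 ng/mL LPS with or without peptide at various concentrations. TNF-α in supernatants was measured by ELISA and NO by Griess reagent. Mean ± SEM of three independent experiments, compared against LPS alone.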

Lipid bilayer [9] = experiment: Binding affinity to phosphatidylglycerol/cardiolipin/phosphatidylethanolamine large unilamellar vesicle assessed as induction of calcein leakage after 15 mins by spectrofluorophotometric method
Procedure, shortened: (§5)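 Compositions were PG/CL/PE 2:1:7 w/w/w (E. coli membrane mimic; lines 4,5) and PC/PE/PI/ergosterol 5:4:1:2 w/w/w/w (fungal membrane mimic; lines 2,3). Lipids underwent 20 freeze–thaw cycles and were extruded through 100 nm filters; free calcein was removed by gel filtration.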

Candida albicans [10] = experiment: Induction of reactive oxygen species generation in Candida albicans cgmcc 2.2086 at 32 uM after 1 hr by DCFH-DA dye-based spectrofluorophotometric method relative to control; type: functional
Procedure, shortened: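 Intracellular ROS in peptide-treated cells were compared with untreated cells; values are mean ± SEM of three independent experiments.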

Candida albicans [11] = experiment: Antifungal activity against Candida albicans cgmcc 2.2086 in presence of 50% human heat-inactivated serum by broth dilution method; type: functional
Lipopolysaccharide (LPS) = experiment: Displacement of BODIPY-TR-cadaverine from Escherichia coli O111:B4 LPS at 8 uM after 1 hr by spectrofluorophotometric method relative to control
Procedure, shortened: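 Fluorescence-based displacement assay: peptide displaces BODIPY-TR-cadaverine from LPS; polymyxin B served as the LPS-binding reference.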

Escherichia coli [12] = experiment: Induction of cell wall permeabilization in Escherichia coli ATCC 25922 assessed as increase in NPN uptake at 2 uM by fluorescence spectrophotometric method relative to control; type: functional; procedure, shortened: as §3
Escherichia coli [13] = experiment: Induction of membrane damage in Escherichia coli ATCC 25922 assessed as appearance of roughened and broken membrane at MBC after 1 hr by atomic force microscopy; type: functional, organism-based; procedure, shortened: as §2
Candida albicans [14] = experiment: Fungicidal activity against Candida albicans cgmcc 2.2086 at MFC after 5 hrs by time-kill assay; type: functional
Procedure, shortened: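 Time-kill: E. coli ATCC 25922 or C. albicans cgmcc 2.2086 was exposed to peptide at 1× MBC/MFC. At intervals, aliquots were diluted and spread on MHA (bacteria, counted after 24 h at 37 °C) or YPDA (yeast, counted after 48 h at 28 °C). Values are means of three independent assays.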

Candida albicans [15] = experiment: Antifungal activity against Candida albicans cgmcc 2.2086 in presence of 12.5% human heat-inactivated serum by broth dilution method; type: functional
Escherichia coli [16] = experiment: Antibacterial activity against Escherichia coli ATCC 25922 after 18 hrs in presence of 25% human heat-inactivated serum by broth dilution method; type: functional; conditions: ATCC 25922, 18 h
Candida albicans [17] = experiment: Fungicidal activity against fluconazole-resistant Candida albicans 56452 at 0.5 times MFC after 30 passages; type: functional, organism-based
Procedure, shortened: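 Resistance induction. C. albicans cultures were serially passaged by 100-fold dilution every 24 h in 2 mL RPMI 1640 containing sub-MFC peptide, and the MFC was retested at each passage. A control was passaged in RPMI 1640 alone.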

Candida albicans [18] = experiment: Induction of cell wall permeabilization in Candida albicans cgmcc 2.2086 assessed as increase in NPN uptake by fluorescence spectrophotometric method; type: functional, organism-based; procedure, shortened: as §4
Lipid bilayer [19] = experiment: Binding affinity to phosphatidylcholine/cholesterol large unilamellar vesicle assessed as induction of calcein leakage at 2 to 32 uM after 15 mins by spectrofluorophotometric method; conditions: 0.25 h
Procedure, shortened: (§6)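 Large unilamellar vesicles were made from PG/CL/PE (2:1:7), PC/PE/PI/ergosterol (5:4:1:2) or PC/cholesterol (10:1), loaded with 70 mM calcein in Tris/NaCl/EDTA buffer at pH 7.4, frozen and thawed 20 times, and extruded through 100 nm filters. Free dye was removed by gel filtration, and peptide-induced calcein release was measured.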

Lipid bilayer [20] = experiment: Binding affinity to phosphatidylglycerol/cardiolipin/phosphatidylethanolamine large unilamellar vesicle assessed as induction of calcein leakage at 32 uM after 15 mins by spectrofluorophotometric method relative to control; procedure, shortened: as §5
Lipid bilayer [21] = experiment: Binding affinity to phosphatidylglycerol/cardiolipin/phosphatidylethanolamine large unilamellar vesicle assessed as induction of calcein leakage at 2 to 32 uM after 15 mins by spectrofluorophotometric method; procedure, shortened: as §6
Lipid bilayer [22] = experiment: Binding affinity to phosphatidylcholine/phosphatidylethanolamine/phosphatidylinositol/ergosterol large unilamellar vesicle assessed as induction of calcein leakage at 2 to 32 uM after 15 mins by spectrofluorophotometric method; procedure, shortened: as §6

With H-WWRRWRRWW-NH2 the viability at 24 h, up to 32 µM [1] was 70 to 80%, the Activity (RAW264.7 [2]) was “Toxic” and the viability at 24 h, up to 32 µM [3] was 70 to 80%.
With H-RRIRIIIRIRR-NH2 the MIC (Candida albicans [4]) was 4 µM, the Activity (Candida albicans [5]) was “Active” and the Activity (Candida albicans [6]) was 20%. The Activity (Escherichia coli [7]) was “Dose-dependent effect”, the inhibition (RAW264.7 [8]) was “Dose-dependent effect” and the Activity (Lipid bilayer [9]) was “Dose-dependent effect”. For the same molecule, the “fold change (FC)” value (Candida albicans [10]) was 14, the MIC (Candida albicans [11]) was 8 µM and the inhibition (Lipopolysaccharide (LPS)) was 95%. The Activity (Escherichia coli [12]) was >70%, the Activity (Escherichia coli [13]) was “Active” and the Activity (Candida albicans [14]) was >99.99%. For the same molecule, the MIC (Candida albicans [15]) was 2 µM, the MIC (Escherichia coli [16]) was 4 µM and the Activity (Candida albicans [17]) was “Active”. For the same molecule, the Activity (Candida albicans [18]) was “Dose-dependent effect”, the Activity (Lipid bilayer [19]) was “Not Active” and the Activity (Lipid bilayer [20]) was 63%.
For `CC[C@H](C)[C@H](NC(=O)CN)C(=O)NCC(=O)N[C@@H](C)C(=O)N[C@H](C(=O)N[C@@H](CC(C)C)C(=O)N[C@@H](CCCCN)C(=O)N[C@H](C(=O)N[C@@H](CC(C)C)C(=O)N[C@H](C(=O)N[C@H](C(=O)NCC(=O)N[C@@H](CC(C)C)C(=O)N1CCC[C@H]1C(=O)N[C@@H](C)C(=O)N[C@@H](CC(C)C)C(=O)N[C@H](C(=O)N[C@@H](CO)C(=O)N[C@@H](Cc1c[nH]c2ccccc12)C(=O)N[C@H](C(=O)N[C@@H](CCCCN)C(=O)N[C@@H](CCCNC(=N)N)C(=O)N[C@@H](CCCCN)C(=O)N[C@@H](CCCNC(=N)N)C(=O)N[C@@H](CCC(N)=O)C(=O)N[C@@H](CCC(N)=O)C(N)=O)[C@@H](C)CC)[C@@H](C)CC)[C@@H](C)O)[C@@H](C)O)C(C)C)C(C)C` [MELITTIN], the MIC (Candida albicans [4]) was 32 µM, the Activity (Lipid bilayer [21]) was “Active” and the MIC (Candida albicans [11]) was 64 µM. The Activity (Lipid bilayer [22]) was “Active”, the MIC (Candida albicans [15]) was 32 µM and the Activity (Lipid bilayer [19]) was “Active”.
For H-RWWRRWRRWWR-NH2, the viability at 24 h, up to 32 µM [1] was 70 to 80%, the Activity (RAW264.7 [2]) was “Toxic” and the viability at 24 h, up to 32 µM [3] was 70 to 80%.

Reference: ChEMBL document CHEMBL4177755, “Combating Drug-Resistant Fungi with Novel Imperfectly Amphipathic Palindromic Peptides” (J Med Chem, 2018)
